Data: paper PMC7610535 (Nature chemical biology, 2020)

Legend:
AK2 = AK2 (Homo sapiens, UniProt P54819); test: Kinobead selectivity profiling: AK2; format: binding
IMR5 cells = test: BrdU/PI flow cytometry, cell cycle distribution of IMR5 cells; format: cell-based, human; settings: IMR5 cells without ectopic AURORA-A, 1 µM, 18 hours
Procedure, shortened: (§1)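 Cells were pulsed with 10 µM BrdU for 1 h, washed in ice-cold PBS and fixed overnight in 80% ethanol at −20 °C. After a 1% BSA/PBS-T wash, they were stained 30 min at 37 °C with RNase A (24 µg/ml) and propidium iodide (54 µM), then analysed by flow cytometry. For IMR5, the EtOH-treated cells of the doxycycline-inducible line served as the non-overexpressing cells.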

MV4-11 cells = test: BrdU/PI flow cytometry, cell cycle distribution of MV4-11 cells; format: cell-based, human; settings: 1 µM, 12 hours
Procedure, shortened: as §1

AURORA-A [1] = biological target: T1, AURORA-A (Homo sapiens, UniProt O14965); test: Immunoblot of AURORA-A in compound-treated MV4-11 cells; format: cell-based
T1 sequence (O14965 1-403): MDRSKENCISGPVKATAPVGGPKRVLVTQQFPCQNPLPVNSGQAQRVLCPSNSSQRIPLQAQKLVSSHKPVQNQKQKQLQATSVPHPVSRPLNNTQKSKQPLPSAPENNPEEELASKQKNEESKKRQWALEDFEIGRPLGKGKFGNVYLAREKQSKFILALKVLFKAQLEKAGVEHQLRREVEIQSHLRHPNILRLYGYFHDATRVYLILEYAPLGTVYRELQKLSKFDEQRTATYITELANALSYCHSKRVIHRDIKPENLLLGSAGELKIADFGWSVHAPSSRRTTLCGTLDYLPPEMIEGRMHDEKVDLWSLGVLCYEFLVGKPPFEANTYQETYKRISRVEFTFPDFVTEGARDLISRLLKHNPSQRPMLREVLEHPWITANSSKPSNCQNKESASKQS

AURORA-A [2] = biological target: T1, AURORA-A; test: AURORA-A-NanoLuc target engagement assay; format: binding; settings: AURORA-A vs AURORA-B, depending on experimental conditions (BRET, Kinobeads)

- Kd (AK2): 215 nM
- difference of affinities for AURORA-A and AURORA-B (AURORA-A [2]): 3- to 50 fold
SMILES: COc1cc(Nc2ncc3c(n2)-c2ccc(Cl)cc2C(c2c(F)cccc2OC)=NC3)ccc1C(=O)O [Alisertib, alisertib, reference compound]
- cell cycle distribution (IMR5 cells): led to G2/M arrest
- cell cycle distribution (MV4-11 cells): almost all cells arrested in G2/M
- reduction of steady-state AURORA-A levels (in words) (AURORA-A [1]): did not decrease AURORA-A levels, but instead substantially increased it
